In the library only some 4.3% were active in any assay of this set; here they are far more common.
Hep lipid drop: modulators of hepatic lipid droplet formation. AML12 mouse hepatocytes, oleate lipid droplets, BODIPY imaging. 240,000 tested, 0.4% active. inhibition, % at 6.5 µM;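 active = lipid droplet intensity inhibited by at least 50%, with more than 500 cells counted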
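Material – AML12 mouse liver cells · Also added – oleate loading, 100 µM · Compound dosing – 6.5 µM single-point dosing · Times – overnight treatment with compound plus oleate · Measured by – fluorescence imaging, 20x objective, two fields per well · Read-out – percent inhibition of filter-corrected integrated lipid droplet intensity per well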
SR-BI uptake up: SR-BI HDL lipid transfer activation. CHO ldlA[mSR-BI] cells, DiI-HDL uptake fluorescence, 3 h; 100 = double the neutral-control signal. 320,000 tested, 0.096% active. activation, % at 12.5 µM. AID 504775;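 active = mean replicate activation of at least 60% and every replicate at or above 60%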;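 also: 0% = median plate neutral-control signal and 100% = twice that signal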
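system = CHO ldlA[mSR-BI] cells, LDL receptor-null, SR-BI overexpressing | medium = Ham's F12 with 0.5% BSA, HEPES 25 mM, pH 7.4 | probe or stimulus = DiI-HDL 10 µg/mL | compound dosing = single-point compound dose | incubation = compound exposure 3 h, 37 °C | technique = DiI fluorescence, bottom read | read-out = cell-associated DiI fluorescence as measure of HDL uptake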
Yeast superoxide: lowers age-related superoxide in aged yeast cells | superoxide response (% of plate mean), % at 10 µM | S. cerevisiae aged cells, superoxide DHE fluorescence; active compounds read low | 330,000 tested, 0.18% active;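 active = superoxide response under a set limit, about three screen SD below normal, cut at about 65% in these data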;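 also: yeast aged for seven days with compound at 30 °C before DHE staining; 100% = average MFI of all compound-treated wells on the plate with controls excluded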
AHR act: activates the human aryl hydrocarbon receptor. 320,000 tested, 2.5% active. AID 2796. activation, % at 5 µM. AHR-responsive luciferase reporter cells, luminescence; in the data active = activation above about 47%;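 also: 0% = vehicle wells and 100% = reference agonist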
SMARCA2 activ: increases SMARCA2 function in MMTV reporter cells | AID 652017 | 370,000 tested, 1% active | MG213 cells, MMTV-luciferase reporter, dexamethasone, overnight | activation, % at 9.1 µM; in the data active = activation above about 7.8%;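 also: 0% = vehicle wells and 100% = reference activator wells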
SR-BI HDL uptake: inhibitors of mouse SR-BI mediated HDL lipid uptake; Q61009; ldlA[mSR-BI] CHO cells, DiI-HDL uptake fluorescence, 3 h; inhibition, % at 12.5 µM; 320,000 tested, 0.96% active;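 active = mean replicate inhibition of at least 70% and a set share of replicates each scoring 70 or more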;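 also: 0% = median of neutral control wells and 100% = median of positive control wells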
Target sequence (Q61009 whole entry, looked up): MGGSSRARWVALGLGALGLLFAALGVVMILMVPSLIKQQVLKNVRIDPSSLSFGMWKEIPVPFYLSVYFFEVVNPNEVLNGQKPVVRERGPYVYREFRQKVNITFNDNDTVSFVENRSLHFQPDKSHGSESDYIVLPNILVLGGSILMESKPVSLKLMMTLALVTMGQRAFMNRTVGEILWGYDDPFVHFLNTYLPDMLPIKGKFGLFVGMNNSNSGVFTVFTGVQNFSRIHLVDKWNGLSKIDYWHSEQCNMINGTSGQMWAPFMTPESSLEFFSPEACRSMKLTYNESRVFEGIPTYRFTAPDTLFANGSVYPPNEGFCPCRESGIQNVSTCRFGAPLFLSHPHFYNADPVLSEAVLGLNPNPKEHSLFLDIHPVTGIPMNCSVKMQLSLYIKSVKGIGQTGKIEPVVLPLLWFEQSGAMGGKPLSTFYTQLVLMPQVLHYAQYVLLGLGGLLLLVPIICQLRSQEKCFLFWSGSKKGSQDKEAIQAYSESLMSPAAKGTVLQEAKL
SMARCA2 act conf: SMARCA2 activation, confirmation screen; shares compounds with SMARCA2 activ; MG213 cells, MMTV-luciferase with dexamethasone, luminescence, overnight; MG213 cells expressing E1A, Rb sequestered; DMSO wells 0%, reference activator 100%; activation, % at 9.1 µM; 3,500 tested, 30% active; AID 652260;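 active = activation above its plate's cutoff, the mean activation of tested wells plus 3 SD, cut at about 7.9% in these data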
GAL4-VP16 Luc: activates GAL4-VP16 luciferase, flagging SMARCA2 activator hits; shares compounds with SMARCA2 activ; HEK293 GAL4-VP16 pG5luc reporter, luciferase luminescence; scaled: DMSO wells 0%, SAHA wells 100%; activation, % at 9.1 µM; 3,500 tested, 41% active;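 active = activation above the solvent-only control well mean plus 3 SD, averaged across control plates, cut at about 5.2% in these data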
Starred values were filed as active, the others as inactive.

`Cc1cccn2c(=O)c(/C=C(\C#N)C(=O)NCc3ccco3)c(N3CCOCC3)nc12` gave Hep lipid drop -1, Yeast superoxide 97, AHR act 3, SMARCA2 activ 11*, SMARCA2 act conf 1 and GAL4-VP16 Luc 1.
For CNC(=S)N1CCc2cc(OC)c(OC)cc2C1COc1ccc(F)cc1 (stereo unspecified) the results were Hep lipid drop 24, SR-BI uptake up -17, Yeast superoxide 120, AHR act 5, SMARCA2 activ -1 and SR-BI HDL uptake 17.
Screening N#C/C(C(=O)NCc1ccccc1)=C1/N=C(NC(=O)c2ccco2)c2ccccc21 returned Hep lipid drop -27, SR-BI uptake up 24, Yeast superoxide 113, AHR act -1, SMARCA2 activ 10*, SR-BI HDL uptake -24, SMARCA2 act conf 2 and GAL4-VP16 Luc 3.
Screening COc1ccc2oc(C(=O)NCc3ccccc3CN3CCCC3)c(C)c2c1 returned SR-BI uptake up -21, Yeast superoxide 113, AHR act 10, SMARCA2 activ 3 and SR-BI HDL uptake 21.
CCCc1cc(=O)oc2c(CN(CC)CC)c(O)c(Cl)cc12 was read as Hep lipid drop 10, SR-BI uptake up 17, Yeast superoxide 106, AHR act -1, SMARCA2 activ 9.4*, SR-BI HDL uptake -17, SMARCA2 act conf -3 and GAL4-VP16 Luc 1.
`Cc1ccc(CN2CC=CCS2(=O)=O)cc1` gave SMARCA2 activ -7.
`COc1ccc(CCNC(=O)c2ccc3nc(N4CCCCC4)sc3c2)cc1OC` gave Hep lipid drop -2, SR-BI uptake up 2, Yeast superoxide 93, AHR act 9, SMARCA2 activ 10*, SR-BI HDL uptake -2, SMARCA2 act conf 3 and GAL4-VP16 Luc 8.5*.
O=C(Nc1c(F)cc(F)cc1Br)c1cccnc1 was read as Hep lipid drop -3, SR-BI uptake up 5, Yeast superoxide 106, AHR act 1, SMARCA2 activ -2 and SR-BI HDL uptake -5.
`CCOc1ccc(CCNC(=O)COC(=O)CSc2ccccc2C)cc1OCC` gave Hep lipid drop 31, SR-BI uptake up 0, Yeast superoxide 113, AHR act -2, SMARCA2 activ 3 and SR-BI HDL uptake 0.
`CC(/C=N\NC(=O)CSc1nnc(-c2ccc(Br)cc2)n1-c1ccccc1)=C\c1ccco1` gave SMARCA2 activ -4.
C=C[C@@]1(C)CC(=O)[C@]2(O)[C@@]3(C)[C@@H](O)CCC(C)(C)[C@@H]3[C@H](OC(C)=O)[C@H](O)[C@@]2(C)O1 was read as SR-BI uptake up -25, Yeast superoxide 92, AHR act -1, SMARCA2 activ 6 and SR-BI HDL uptake 25.
O=C(Cc1cccs1)NCc1cccc(Br)c1 was read as Hep lipid drop -2, SR-BI uptake up -7, Yeast superoxide 94, SMARCA2 activ 9.2*, SR-BI HDL uptake 7, SMARCA2 act conf 4 and GAL4-VP16 Luc 7.8*.
For Cn1c(CCN2CCCCC2)nc2cc([N+](=O)[O-])ccc21 the results were SR-BI uptake up -5, Yeast superoxide 95, AHR act -1, SMARCA2 activ 3 and SR-BI HDL uptake 5.
O=C(CCSc1ccc(Cl)cc1)N1CCN(c2ncccn2)CC1 was read as SR-BI uptake up 6, Yeast superoxide 92, AHR act 16, SMARCA2 activ 9.3*, SR-BI HDL uptake -6, SMARCA2 act conf 4 and GAL4-VP16 Luc 5.
`CN1/C(=C/C=C(C#N)C#N)C(C)(C)c2ccccc21` gave Hep lipid drop -5, SR-BI uptake up -5, Yeast superoxide 113, AHR act -2, SMARCA2 activ -6 and SR-BI HDL uptake 5.
`CCCn1nc(C(=O)N2CCN(c3ccccn3)CC2)c2ccccc2c1=O` gave SR-BI uptake up 3, Yeast superoxide 92, AHR act 1, SMARCA2 activ 8.1*, SR-BI HDL uptake -3, SMARCA2 act conf -2 and GAL4-VP16 Luc 2.
`O=C1c2cccc3c([N+](=O)[O-])ccc(c23)C(=O)N1CCc1ccccn1` gave Hep lipid drop -5, SR-BI uptake up 7, Yeast superoxide 94, AHR act 12, SMARCA2 activ 0 and SR-BI HDL uptake -7.
`COC(=O)[C@]12C[C@H](CC(=O)N3CCSCC3)C(=O)N(Cc3ccc4c(c3)OCO4)C1=C[C@H](C(C)C)O[C@@H]2C1CC1` gave SMARCA2 activ -1.
Screening Cc1cc(C)cc(NC(=O)/C=C/c2ccc([N+](=O)[O-])s2)c1 returned Hep lipid drop -13, SR-BI uptake up -34, Yeast superoxide 98, AHR act 3, SMARCA2 activ 8.8*, SR-BI HDL uptake 34, SMARCA2 act conf 4 and GAL4-VP16 Luc 0.
Screening CCOC(=O)CNC(=O)C(Cc1ccc2c(c1)OCO2)NC(C)=O (stereo unspecified) returned SMARCA2 activ -1.
For Cc1nc(NC(=O)Nc2ccc(Cl)cc2)sc1C the results were Hep lipid drop 20, SR-BI uptake up -27, Yeast superoxide 115, AHR act 4, SMARCA2 activ 8.6*, SR-BI HDL uptake 27, SMARCA2 act conf 3 and GAL4-VP16 Luc 10*.
`COc1cccc2sc3ccc(NCCC4CCCN4C)cc3c(=O)c12` (stereo unspecified) gave Hep lipid drop 15, SR-BI uptake up -65, Yeast superoxide 99, AHR act 1, SMARCA2 activ 0 and SR-BI HDL uptake 65.
Screening Cc1ccc(NC(=O)CSc2nc3ccccc3c(=O)n2CCCN2CCCCC2)cc1C returned SR-BI uptake up -2, Yeast superoxide 95, AHR act -1, SMARCA2 activ 13*, SR-BI HDL uptake 2, SMARCA2 act conf 6 and GAL4-VP16 Luc 3.
Screening COC(=O)[C@]12C[C@H](CC(=O)NCCCCc3ccccc3)C(=O)N(Cc3ccccc3)C1=C[C@H](C(C)C)O[C@@H]2C1CC1 returned SMARCA2 activ -8.
CCOC(=O)c1ccc2c(c1)n(CC)c(/C=C/N(C)c1ccccc1)[n+]2CC was read as Hep lipid drop -60, SR-BI uptake up -1, Yeast superoxide 94, AHR act 2, SMARCA2 activ -3 and SR-BI HDL uptake 1.
COc1ccc(-c2nnc(SCc3c(F)cccc3F)n2N)cc1 was read as SMARCA2 activ 4.

Source: PubChem BioAssay (several laboratories)
